This note sets out measurements from PMC9401513 (Clinical Cancer Research, 2021).

The target in series [1] is CYP3A4 (Homo sapiens, UniProt P08684). The series can be described thus: Drug-drug interaction substudy with multiple-dose fluconazole. The class given is in vivo. The conditions noted are these: PF-06647020 co-administered with multiple-dose fluconazole, 11 patients. The procedure, abridged:
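Single-dose test ADC was given alone in cycle 1 (reference) and co-administered with multiple-dose fluconazole in cycle 2 (test). Unconjugated payload exposure was measured as dose-normalized AUCinf and Cmax from noncompartmental analysis. Results were expressed as ratios of adjusted geometric means with 90% confidence intervals.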

The nature of series [2]: Clinical pharmacokinetics. The class given is in vivo, human. The conditions noted are these: 0.2 to 3.7 mg/kg every 3 weeks dose levels of PF-06647020.

Where a SMILES comes first, the peptide text is derived from it. [ ]: non-standard residue; d: D form. The star is where a group is joined. Dolaproine = CO[C@@H]([C@@H]1CCCN1)[C@@H](C)C(=O)O; Dil = CC[C@H](C)[C@H](NC)[C@@H](CC(=O)O)OC; Doe = c1ccc(C[C@H](N*)c2nccs2)cc1; Aib = CC(C)(N)C(=O)O

Chain of CYP3A4 (P08684 whole entry): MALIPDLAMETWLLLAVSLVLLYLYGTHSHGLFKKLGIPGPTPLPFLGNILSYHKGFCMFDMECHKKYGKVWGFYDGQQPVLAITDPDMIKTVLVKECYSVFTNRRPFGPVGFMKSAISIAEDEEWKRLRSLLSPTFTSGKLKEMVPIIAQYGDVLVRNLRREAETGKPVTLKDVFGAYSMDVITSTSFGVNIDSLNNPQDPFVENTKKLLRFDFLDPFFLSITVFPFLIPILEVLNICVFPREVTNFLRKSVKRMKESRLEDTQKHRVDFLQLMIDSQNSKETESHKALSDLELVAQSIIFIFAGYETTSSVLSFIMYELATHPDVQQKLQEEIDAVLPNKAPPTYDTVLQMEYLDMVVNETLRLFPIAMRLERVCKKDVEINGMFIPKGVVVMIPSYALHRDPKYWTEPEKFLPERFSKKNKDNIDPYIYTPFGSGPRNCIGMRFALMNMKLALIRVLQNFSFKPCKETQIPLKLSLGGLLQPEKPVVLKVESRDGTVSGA

On to `CC[C@H](C)[C@@H]([C@@H](CC(=O)N1CCC[C@H]1[C@H](OC)[C@@H](C)C(=O)N[C@@H](Cc1ccccc1)c1nccs1)OC)N(C)C(=O)[C@@H](NC(=O)C(C)(C)N)C(C)C` [PF-06380101, auristatin-0101] (H-[Aib]V[Dil][Dolaproine]-Doe), for which the “impact of fluconazole co-administration on overall exposure” value in series [1] is listed as “did not have a notable impact”.

B1: hu6M024: humanized anti-PTK7 mAb (IgG1); total antibody = conjugated or unconjugated mAb (antibody, chains of the INN, looked up, V domains shown)
VH: QVQLVQSGPEVKKPGASVKVSCKASGYTFTDYAVHWVRQAPGKRLEWIGVISTYNDYTYNNQDFKGRVTMTRDTSASTAYMELSRLRSEDTAVYYCARGNSYFYALDYWGQGTSVTVSS
VL: EIVLTQSPATLSLSPGERATLSCRASESVDSYGKSFMHWYQQKPGQAPRLLIYRASNLESGIPARFSGSGSGTDFTLTISSLEPEDFAVYYCQQSNEDPWTFGGGTKLEIK
Turning to B1, the “systemic exposure (AUCtau, Cmax) versus dose” value in series [2] is “generally increased in a dose-related manner”. In addition, the “impact of fluconazole co-administration on overall exposure” value in series [1] is “did not have a notable impact”.
